A3G deaminase – APOBEC3G (human) deaminase inhibition; recombinant A3G, ssDNA deamination FAM/TAMRA fluorescence; inhibition, % at 20 µM; actives 0.28% (n = 330,000); AID 493012;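 active means inhibition of at least 40% at 20 µM, with no more than 30% in the related APOBEC3A deaminase screen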;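 further: plate controls were DMSO wells with A3G for no effect and wells lacking A3G enzyme for full effect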
UBC9 SUMO inh – inhibitors of human SUMOylation (UBC9); P63279; HTRF SUMOylation assay, SAE1/SAE2 + UBC9, in vitro; inhibition, % at 35 µM; actives 0.36% (n = 290,000); AID 2006; in the data active means inhibition above about 50%, passing the limit was not always enough; inconclusive means no clear call, values can overlap the other calls
HKDC1 inh – inhibitors of human hexokinase HKDC1; Q2TB90; recombinant HKDC1, G6PDH/diaphorase resazurin coupled fluorescence; inhibition, % at 20 µM; actives 0.16% (n = 340,000);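 active means inhibition above about 35% when tested at 20 µM, limit read from the data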;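 further: plate controls were DMSO wells with enzyme for no effect and DMSO wells lacking enzyme for full effect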
Target sequence (Q2TB90 whole entry, looked up): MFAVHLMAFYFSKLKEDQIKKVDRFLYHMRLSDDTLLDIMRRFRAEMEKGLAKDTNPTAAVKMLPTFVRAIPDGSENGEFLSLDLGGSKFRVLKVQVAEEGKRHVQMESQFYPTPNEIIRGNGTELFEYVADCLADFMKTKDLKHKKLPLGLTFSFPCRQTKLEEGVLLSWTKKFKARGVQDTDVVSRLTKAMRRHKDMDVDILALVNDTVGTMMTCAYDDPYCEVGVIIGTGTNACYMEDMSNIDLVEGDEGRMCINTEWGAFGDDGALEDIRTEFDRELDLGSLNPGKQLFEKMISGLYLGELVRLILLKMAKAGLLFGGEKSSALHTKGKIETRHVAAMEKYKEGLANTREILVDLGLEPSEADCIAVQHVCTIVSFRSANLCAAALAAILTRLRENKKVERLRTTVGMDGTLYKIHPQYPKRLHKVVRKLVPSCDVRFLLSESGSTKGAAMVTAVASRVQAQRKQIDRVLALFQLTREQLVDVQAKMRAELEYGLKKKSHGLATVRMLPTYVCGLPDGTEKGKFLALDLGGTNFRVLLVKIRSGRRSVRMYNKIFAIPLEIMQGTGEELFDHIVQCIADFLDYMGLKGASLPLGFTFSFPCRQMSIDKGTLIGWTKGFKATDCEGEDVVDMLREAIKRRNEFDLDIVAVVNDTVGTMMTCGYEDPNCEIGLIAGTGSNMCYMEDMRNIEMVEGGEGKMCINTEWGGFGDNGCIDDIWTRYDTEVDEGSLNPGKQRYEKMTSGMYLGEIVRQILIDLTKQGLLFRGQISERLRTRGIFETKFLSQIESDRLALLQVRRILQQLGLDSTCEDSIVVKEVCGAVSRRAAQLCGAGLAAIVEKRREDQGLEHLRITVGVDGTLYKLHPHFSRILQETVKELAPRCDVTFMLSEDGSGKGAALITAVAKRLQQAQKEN
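test system = in-house recombinant HK5 (HKDC1) enzyme | amount = HKDC1 at 5 µg/mL | control set = DMSO-enzyme wells negative, buffer-substituted wells positive | compound = one dose of 20 µM, 1% DMSO | schedule = reaction time 90 min, room temperature, protected from light | technique = resorufin fluorescence at 613 nm | reagent = glucose with 1 mM ATP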
M18AAP inhibitor – blocks P. falciparum M18 aspartyl aminopeptidase; inhibition, % at 7.35 µM; recombinant PfM18AAP, H-Glu-NHMec fluorogenic cleavage; AID 1822; actives 1.2% (n = 290,000);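 active means inhibition above the campaign mean inhibition over all tested compounds plus 3 SD, cut at about 28% in these data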;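 further: 0% = plate median of test compound wells and 100% = 2 mM ZnCl2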
PfGluPho inh – PfG6PD (Plasmodium falciparum) enzyme inhibition; PfGluPho enzyme, NADPH resazurin-diaphorase fluorescence; AID 504690; inhibition, % at 20 µM; actives 0.78% (n = 350,000);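 active means inhibition reaching at least a set limit at 20 µM in the primary screen, cut at about 59% in these data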;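 further: 0% = DMSO wells with substrate and 100% = DMSO wells lacking glucose-6-phosphate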
APOBEC3A inh – human APOBEC3A DNA deaminase inhibition | P31941 | recombinant A3A, FAM/TAMRA ssDNA deamination fluorescence | inhibition, % at 20 µM | actives 0.41% (n = 330,000);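 active means at least 40% inhibition at 20 µM here, with at most 30% in a related deaminase screen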;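 further: plate controls were A3A with DMSO for no effect and wells lacking A3A enzyme for full effect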
An asterisk follows results filed as active; ? = inconclusive; . = no result shown. Rows were chosen to be rich in hits. Some 2.4% of all compounds tested hit in one or more screens of this group.

SMILES	A3G deaminase	UBC9 SUMO inh	HKDC1 inh	M18AAP inhibitor	PfGluPho inh	APOBEC3A inh
Cc1cc(=O)oc(C)c1C(=O)OCC(=O)c1ccc(Cl)c(Cl)c1	-2	9	-5	14	7	3
CCOC(=O)N1CCN(c2cc(NCCC(=O)O)c3c4c(onc24)-c2ccccc2C3=O)CC1	32	-56	37*	6	38	25
O=c1nc(N/N=C/c2ccccn2)cn[nH]1	1	-120	-9	49*	-29	2
COc1ccc(OC)c(NC(=O)c2c(NC(=O)CCC(=O)O)sc3c2CCCCC3)c1	5	4	-5	37*	38	-6
C=CCn1c(C)cc(C(=O)CSc2nnc(C3CC3)n2C2CC2)c1C	-3	.	-1	.	39	-3
COc1cc(OC)cc(C(=O)Nc2c(F)cccc2F)c1	34	0	-4	0	-6	1
CCOC(=O)C1=CC[C@@H](c2cc3cc(OC)ccc3n2C)N(S(=O)(=O)c2ccc(C)cc2)[C@H]1C(=O)OCC	-2	.	3	.	-7	4
O=C(CC1(O)C(=O)N(C/C=C/c2ccccc2)c2ccccc21)c1ccccn1 (stereo not given)	-3	3	-2	32*	3	2
Cc1ccc(-c2cc(C(=O)N3CCN(c4ccc(F)cc4)CC3)c3ccccc3n2)o1	-4	29	9	-37	16	13
CCc1sc(C(=O)Nc2ccc(NC(C)=O)cc2)cc1C	-6	0	19	0	2	0
CCOC(=O)C1=C(C)c2ccccc2N(C(=O)OC)C1(C)C(=O)OCC (stereo not given)	12	.	21	.	61*	3
O=C(NCCCO)c1ccc(CSc2nc3ccccc3c(=O)[nH]2)cc1	7	21	3	-8	2	6
Cc1ccc(NC(=O)CN2C(=O)N/C(=C/c3cc(C)n(-c4ccc(C(=O)O)cc4)c3C)C2=O)cc1	.	5	-6	9	-12	.
COC(=O)c1scc(C)c1NC(=O)C1CCCCC1	2	9	-7	-8	-3	1
COc1cc(OC)c(-n2cc(-c3ccc(OC)c(OC)c3)[nH]c2=S)cc1Cl	-13	2	1	32*	48	10
S=C(Nc1ccc2cn[nH]c2c1)Nc1ccccc1Cl	-5	88*	-3	8	15	2
COc1ccc(C(C[N+](=O)[O-])C2(c3ccc(OC)c(OC)c3)C(=O)c3ccccc3C2=O)cc1 (stereo not given)	.	-12	6	35*	39	.
NS(=O)(=O)c1cc(C(=O)NC2CCSc3ccccc32)ccc1Cl (stereo not given)	80	73*	24	3	-7	97
O=C1CSC(=S)N1/N=C/c1cc(Br)c(O)c(Br)c1	.	18	11	40*	2	.
N#Cc1cc2c(=O)n3ccccc3nc2n(Cc2ccco2)c1=NC(=O)c1ccco1	63	52*	1	-13	-5	63
N#CC1=C(N)NC(=S)C(C(N)=O)C1c1ccc(Cl)cc1Cl (stereo not given)	-10	-1	13	30*	47	-1
CC(Sc1nccn1C)C(=O)Nc1ccccc1 (stereo not given)	-7	15	5	-3	0	-2
Cc1nn(-c2ccccc2)c2c1C(c1ccc(O)c(O)c1)N1C(=N2)C(Nc2ccccc2)=Nc2ccccc21 (stereo not given)	8	33	-5	34*	-13	5
C=CCn1c(NC(=O)c2ccccc2Cl)c(C#N)c2nc3ccccc3nc21	-7	.	12	17	9	-2
Cc1ccc(S(=O)(=O)N(C)C)cc1NC(=S)Nc1cccc2ccccc12	-2	92*	16	-6	61*	-4
SMILES	A3G deaminase	UBC9 SUMO inh	HKDC1 inh	M18AAP inhibitor	PfGluPho inh	APOBEC3A inh
CCOc1ccc(/C=N/n2cc(-c3ccccc3)[nH]c2=S)cc1	9	3	-4	54*	42	-8
O=C(Oc1ccc(C(=S)N2CCOCC2)cc1)c1ccccc1F	12	16	1	29*	7	0
Oc1ccccc1C(=S)N1CCN(c2cccc(Cl)c2)CC1	33	-9	-6	30*	53	1
O=C(O)c1occc1CSc1ccccc1	-3	19	-1	-10	3	-2
COc1cc(/C=N/n2c(=S)[nH]nc(C)c2=O)cc([N+](=O)[O-])c1O	-8	8	10	29*	8	-4
CSc1ncccc1C(=O)NCC(=O)Nc1ccc(F)c(F)c1	-7	7	-7	2	-3	2
CN1/C(=C/C(=O)c2ccc(Cl)cc2)Sc2cc3c(cc21)OCO3	3	-7	-2	32*	26	3
O=C(Nc1nnc(-c2ccccc2)o1)c1nc2ccccc2s1	-7	74*	-6	.	-4	-3
Oc1ccc(/C=N/N=C/c2ccc(O)cc2)cc1	-5	12	-7	-7	-6	-4
COc1cc(OC)c(/C=N/NC(=O)c2ccc(NC(C)=O)cc2)cc1Br	-8	50*	-1	-4	-10	0
COc1ccc(C(=O)NC(=S)N2CCOCC2)cc1OC	-5	-4	-4	3	-2	3
O=C(CC1(O)C(=O)N(CCc2ccccc2)c2ccccc21)c1ccccn1 (stereo not given)	8	-3	4	11	-4	3
COc1ccc(NC(=O)c2sc3nc(N4CCCC4)c4c(c3c2N)CC(C)(C)OC4)cc1	-2	0	2	13	32	-3
CCOc1ccc(CNc2ccc(N3CCN(Cc4ccccc4)CC3)cc2)cc1	-6	3	3	17	-1	-10
Nc1ccc(N2CCCCCC2)cc1	24	62*	.	14	.	35
Cc1ccc(/C=c2\sc3n(c2=O)CN(c2ccc(Br)cc2)CN=3)o1	-1	3	0	29*	34	-3
Cc1nc2ccc(-c3nc4cc(N)ccc4o3)cc2[nH]1	-2	53*	13	-2	1	4
CCOC(=O)N1CCN(C2=C(NS(=O)(=O)c3ccc(C)cc3)C(=O)c3ccccc3C2=O)CC1	1	64	13	31*	-3	-2
Cc1cc([N+](=O)[O-])nn1CCCC(=O)N1CCN(c2ccc(F)cc2)CC1	-6	-1	-5	-2	-19	-4
CN(C)/C=C/C(=O)/C=C/c1cn(-c2ncc(C(F)(F)F)cc2Cl)c2ccccc12	-6	1	5	11	7	0
Cn1cnc(Sc2ncnc3nc[nH]c23)c1[N+](=O)[O-]	-10	29	-8	3	61*	-3
O=C(/C(=C/c1ccccc1)n1cncn1)c1ccc(Cl)cc1Cl	1	-12	11	54*	6	3
C/C(=N\NC(=O)c1ccc(N2CCCC2=O)cc1)c1ccc(O)cc1O	-3	5	-25	28*	-30	-2
Cc1ccc(C2=NC(=O)/C(=C/c3cc(O)c(O)c(Br)c3)S2)cc1	0	45	27	48*	27	3
Cc1cc(C)cc(NC(=O)CN2CCN(c3ccccn3)CC2)c1	-15	3	-6	3	-6	-4
